In ChEMBL document CHEMBL4028894, “Identification of a New Pyrazolo[1,5-a]quinazoline Ligand Highly Affine to γ-Aminobutyric Type A (GABAA) Receptor Subtype with Anxiolytic-Like and Antihyperalgesic Activity” (J Med Chem, 2017):

Assays:
[1] = Displacement of [3H]Ro15-1788 from GABAA receptor in bovine cerebral cortex membranes after 90 mins by liquid scintillation counting method; assay type: cell membranes, Bos taurus, Membrane
Method in brief: (§1)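 Bovine cerebral cortex membranes in 50 mM tris-citrate pH 7.4, with displacement of specific [3H]flumazenil binding. Single-point screen at 10 μM gives % inhibition. Where inhibition exceeds 80%, at least six concentrations tested and Ki derived by iterative curve fitting and the Cheng-Prusoff equation. Five experiments, each in triplicate; mean ± SEM.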

Bos taurus = organism: Bos taurus; assay: Displacement of [3H]Ro15-1788 from GABAA receptor in bovine cerebral cortex membranes at 10 uM after 90 mins by liquid scintillation counting method relative to control; assay type: cell membranes; conditions: Membrane; method in brief: as §1
Mus musculus [2] = assay: Anxiolytic-like activity in Swiss albino mouse assessed as persistent time in light box at 30 mg/kg, po administered 30 mins prior to testing in presence of GABAA receptor antagonist flumazenil by light dark box test (131.9 +/- 6.5 secs); assay type: functional
Mus musculus [3] = assay: Anxiolytic-like activity in Swiss albino mouse assessed as persistent time in light box at 10 mg/kg, po administered 30 mins prior to testing by light dark box test (131.9 +/- 6.5 secs); assay type: functional
Mus musculus [4] = assay: Anxiolytic-like activity in Swiss albino mouse assessed as persistent time in light box at 1 mg/kg, po administered 30 mins prior to testing by light dark box test (131.9 +/- 6.5 secs); assay type: functional
Mus musculus [5] = assay: Anxiolytic-like activity in Swiss albino mouse assessed as persistent time in light box at 30 mg/kg, po administered 30 mins prior to testing by light dark box test (131.9 +/- 6.5 secs); assay type: functional
Rattus norvegicus [6] = assay: Antihyperalgesic activity in Sprague-Dawley rat peripheral mononeuropathy model assessed as ipsilateral paw pressure at 10 mg/kg, po after 15 mins by analgesimeter (33.7 +/- 3.2 g); assay type: functional
Rattus norvegicus [7] = assay: Antihyperalgesic activity in Sprague-Dawley rat peripheral mononeuropathy model assessed as ipsilateral paw pressure at 10 mg/kg, po after 30 mins by analgesimeter (41.7 +/- 3.6 g); assay type: functional
Rattus norvegicus [8] = assay: Antihyperalgesic activity in Sprague-Dawley rat peripheral mononeuropathy model assessed as ipsilateral paw pressure at 10 mg/kg, po after 45 mins by analgesimeter (36.9 +/- 3.8 g); assay type: functional
Rattus norvegicus [9] = assay: Antihyperalgesic activity in Sprague-Dawley rat peripheral mononeuropathy model assessed as ipsilateral paw pressure at 30 mg/kg, po after 15 mins by analgesimeter (33.7 +/- 3.2 g); assay type: functional
Rattus norvegicus [10] = assay: Antihyperalgesic activity in Sprague-Dawley rat peripheral mononeuropathy model assessed as ipsilateral paw pressure at 30 mg/kg, po after 30 mins by analgesimeter (41.7 +/- 3.6 g); assay type: functional
Rattus norvegicus [11] = assay: Antihyperalgesic activity in Sprague-Dawley rat peripheral mononeuropathy model assessed as ipsilateral paw pressure at 30 mg/kg, po after 45 mins by analgesimeter (36.9 +/- 3.8 g); assay type: functional
Rattus norvegicus [12] = assay: Effect on pain threshold in contralateral paw in Sprague-Dawley rat peripheral mononeuropathy model at 30 mg/kg, po; assay type: ADME, organism-based; conditions: in vivo
Mus musculus [13] = assay: Antihyperalgesic activity in streptozotocin-induced Swiss albino mouse hyperalgesia model assessed as licking latency time at 30 mg/kg, po after 15 mins by hot plate test (reference value: 9.4 +/- 1.1 secs); assay type: functional
Mus musculus [14] = assay: Antihyperalgesic activity in streptozotocin-induced Swiss albino mouse hyperalgesia model assessed as licking latency time at 30 mg/kg, po after 30 mins by hot plate test (reference value: 10.2 +/- 0.8 secs); assay type: functional
Mus musculus [15] = assay: Antihyperalgesic activity in streptozotocin-induced Swiss albino mouse hyperalgesia model assessed as licking latency time at 30 mg/kg, po after 45 mins by hot plate test (reference value: 10.9 +/- 0.8 secs); assay type: functional
Mus musculus [16] = assay: Antihyperalgesic activity in streptozotocin-induced Swiss albino mouse hyperalgesia model assessed as licking latency time at 30 mg/kg, po after 60 mins by hot plate test (reference value: 9.6 +/- 0.9 secs); assay type: functional
Mus musculus [17] = assay: Effect on licking latency time in Swiss albino mouse at 30 mg/kg, po after 15 mins by hot plate test (reference value: 18.3 +/- 1.1 secs); assay type: ADME, organism-based; conditions: in vivo, 0.25 h
Mus musculus [18] = assay: Effect on licking latency time in Swiss albino mouse at 30 mg/kg, po after 30 mins by hot plate test (reference value: 18.8 +/- 1.2 secs); assay type: ADME, organism-based; conditions: in vivo, 0.5 h
Mus musculus [19] = assay: Effect on licking latency time in Swiss albino mouse at 30 mg/kg, po after 45 mins by hot plate test (reference value: 18 +/- 0.9 secs); assay type: ADME, organism-based; conditions: in vivo, 0.75 h
Mus musculus [20] = assay: Effect on licking latency time in Swiss albino mouse at 30 mg/kg, po after 60 mins by hot plate test (reference value: 17.9 +/- 1.1 secs); assay type: ADME, organism-based; conditions: in vivo, 1 h
Mus musculus [21] = assay: Anticonvulsant activity in Swiss albino mouse assessed as protection against subcutaneous pentylenetetrazole-induced seizures at 10 mg/kg, po administered 30 mins followed by pentylenetetrazole challenge measured over 30 mins relative to control; assay type: functional
Method in brief: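 Male Swiss albino mice (23-30 g), 6 per group. Test drug suspended in 1% carboxymethylcellulose, given orally 30 min before PTZ 90 mg/kg s.c. (saline). Clonic generalized convulsions recorded over 30 min. Result expressed as % protection versus vehicle-treated animals (0% protection).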

Mus musculus [22] = assay: Anticonvulsant activity in Swiss albino mouse assessed as protection against subcutaneous pentylenetetrazole-induced seizures at 30 mg/kg, po administered 30 mins followed by pentylenetetrazole challenge measured over 30 mins relative to control; assay type: functional
Method in brief: (§2)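 Male Swiss albino mice, 6 per group. Compound given p.o. in 1% carboxymethylcellulose. Pentylenetetrazole 90 mg/kg in saline given s.c. 30 min later. Occurrence of clonic generalized convulsions noted over 30 min. Result expressed as % protection, with the vehicle group taken as 0%.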

Mus musculus [23] = assay: Anticonvulsant activity in Swiss albino mouse assessed as protection against subcutaneous pentylenetetrazole-induced seizures at 100 mg/kg, po administered 30 mins followed by pentylenetetrazole challenge measured over 30 mins relative to control; assay type: functional; method in brief: as §2
Mus musculus [24] = assay: Amnesic effect in Swiss albino mouse assessed as training session latency time at 30 mg/kg, po administered 30 mins prior to testing by passive-avoidance test (reference value: 14.1 +/- 3.4 secs); assay type: ADME, organism-based; conditions: in vivo
Mus musculus [25] = assay: Amnesic effect in Swiss albino mouse assessed as retention session latency time at 30 mg/kg, po administered 30 mins prior to testing by passive-avoidance test (reference value: 98.4 +/- 8.8 secs); assay type: ADME, organism-based; conditions: in vivo
Mus musculus [26] = assay: Reversal of scopolamine-induced amnesic effect in Swiss albino mouse assessed as training session latency time at 30 mg/kg, po administered 30 mins followed by establishment of training session and immediate addition of scopolamine post session by passive-avoidance test (reference value: 15.9 +/- 3 secs); assay type: functional
Method in brief: (§3)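 Male Swiss albino mice, 8 per group, step-through passive avoidance. Compound given p.o. in 1% carboxymethylcellulose 30 min before training. Scopolamine 1.5 mg/kg in saline given i.p. immediately after training. Punishment on entering the dark compartment is a fall into 10 °C water. Latencies measured at training and at retention 24 h later (max 120 s).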

Mus musculus [27] = assay: Reversal of scopolamine-induced amnesic effect in Swiss albino mouse assessed as retention session latency time at 30 mg/kg, po administered 30 mins followed by establishment of training session and immediate addition of scopolamine post session by passive-avoidance test (reference value: 46.3 +/- 7.5 secs); assay type: functional; method in brief: as §3
Mus musculus [28] = assay: Reversal of scopolamine-induced amnesic effect in Swiss albino mouse assessed as training session latency time at 10 mg/kg, po administered 30 mins followed by establishment of training session and immediate addition of scopolamine post session by passive-avoidance test (reference value: 15.9 +/- 3 secs); assay type: functional; method in brief: as §3
Mus musculus [29] = assay: Reversal of scopolamine-induced amnesic effect in Swiss albino mouse assessed as retention session latency time at 10 mg/kg, po administered 30 mins followed by establishment of training session and immediate addition of scopolamine post session by passive-avoidance test (reference value: 46.3 +/- 7.5 secs); assay type: functional; method in brief: as §3
Mus musculus [30] = assay: Effect on motor coordination in Swiss albino mouse at 30 mg/kg, po measured over 30 secs at 15 to 60 mins post drug administration by rota rod test; assay type: ADME, organism-based; conditions: in vivo
Method in brief: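 Male Swiss albino mice, 8 per group. Oral dose in 1% carboxymethylcellulose. Rota rod turning at 16 r.p.m. Falls from the rod counted over 30 s, measured before dosing and every 15 min up to 60 min after.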

Mus musculus [31] = assay: Effect on spontaneous motility in Swiss albino mouse at 30 mg/kg, po measured over 5 mins by […] test; assay type: ADME, organism-based; conditions: in vivo
Method in brief: (§4)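 Male Swiss albino mice, 8 per group, hole-board: a 40 cm square with 16 holes. Compound given 30 min before the test. Each mouse explores freely for 5 min. Photobeam counts across quadrants give locomotor activity; photocells in the holes give the number of hole inspections.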

Mus musculus [32] = assay: Effect on explorative activity in Swiss albino mouse at 30 mg/kg, po measured over 5 mins by […] test; assay type: ADME, organism-based; conditions: in vivo; method in brief: as §4
NSC = assay: Cytotoxicity against human H9-derived neural stem cells assessed as effect on cell viability at 1 to 1000 nM after 72 hrs by MTS assay; assay type: cell-based; conditions: 1 µM
Method in brief: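 Neural stem cells derived from H9 were grown on polyornithine/laminin and differentiated for 7 days in serum-free Neurobasal with 2% B-27, 2 mM L-glutamine and 5 μM retinoic acid. Cells then exposed 72 h to 1 nM-1 μM compound. MTS absorbance read at 490, background subtracted, expressed as % of untreated cells. Three independent experiments, each in triplicate.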

Mus musculus [33] = assay: Anxiolytic-like activity in Swiss albino mouse assessed as persistent time in light box at 100 mg/kg, ip administered 40 mins prior to testing by light dark box test (131.9 +/- 6.5 secs); assay type: functional

COc1ccc2cnc3c(C#N)cnn3c2c1
Ki [1]: 378 nM | inhibition (Bos taurus): > 80%

O=C(OCc1cccs1)c1cnn2c1ncc1ccccc12
Ki [1]: 13.2 nM | inhibition (Bos taurus): > 80%

COc1ccc2c(c1)-n1ncc(C(=O)OCc3ccccc3)c1NC2
Ki [1]: 34 nM | inhibition (Bos taurus): > 80%

N#Cc1cnn2c1ncc1ccccc12
inhibition (Bos taurus): 27%

COc1ccc2cnc3c(C(=O)OCc4ccccc4OC)cnn3c2c1
Time (Mus musculus [2]): 136.4 s | Ki [1]: 0.27 nM | inhibition (Bos taurus): > 80% | Time (Mus musculus [3]): 169.6 s | Time (Mus musculus [4]): 133.1 s | Time (Mus musculus [5]): 165.7 s | Activity (Rattus norvegicus [6]): 39.8 g | Activity (Rattus norvegicus [7]): 41.7 g | Activity (Rattus norvegicus [8]): 36.9 g | Activity (Rattus norvegicus [9]): 52.4 g | Activity (Rattus norvegicus [10]): 41.7 g | Activity (Rattus norvegicus [11]): 35.9 g | Activity (Rattus norvegicus [12]): Non-Toxic | Time (Mus musculus [13]): 16.6 s | Time (Mus musculus [14]): 15.5 s | Time (Mus musculus [15]): 13.1 s | Time (Mus musculus [16]): 11.2 s | Time (Mus musculus [17]): 17.3 s | Time (Mus musculus [18]): 17.2 s | Time (Mus musculus [19]): 18.4 s | Time (Mus musculus [20]): 17.5 s | Activity (Mus musculus [21]): 0% | Activity (Mus musculus [22]): 10% | Activity (Mus musculus [23]): 10% | Time (Mus musculus [24]): 16.5 s | Time (Mus musculus [25]): 105.6 s | Time (Mus musculus [26]): 17.52 s | Time (Mus musculus [27]): 60.4 s | Time (Mus musculus [28]): 17.5 s | Time (Mus musculus [29]): 53.1 s | Activity (Mus musculus [30]): Non-Toxic | Activity (Mus musculus [31]): Non-Toxic | Activity (Mus musculus [32]): Non-Toxic | Activity (NSC): Non-Toxic

CCOC(=O)c1cnn2c1NCc1ccc(OC)cc1-2
Ki [1]: 376 nM | inhibition (Bos taurus): > 80%

COc1ccc2cnc3c(C(=O)OCc4cccs4)cnn3c2c1
Ki [1]: 16.7 nM | inhibition (Bos taurus): > 80%

O=C(OCc1ccccc1)c1cnn2c1ncc1ccccc12
Ki [1]: 25.9 nM | inhibition (Bos taurus): > 80%

COc1ccc2cnc3c(C(=O)OCc4ccccc4)cnn3c2c1
Ki [1]: 19 nM | inhibition (Bos taurus): > 80%

COc1ccccc1COC(=O)c1cnn2c1ncc1ccccc12
Ki [1]: 3.16 nM | inhibition (Bos taurus): > 80%

CCOC(=O)c1cnn2c1[nH]c(=O)c1ccc(OC)cc12
inhibition (Bos taurus): 2%

COc1ccc2cnc3c(C(=O)OC(C)C)cnn3c2c1
Ki [1]: 97.4 nM | inhibition (Bos taurus): > 80%

COCCOc1ccc2cnc3c(C#N)cnn3c2c1
inhibition (Bos taurus): 53%

COc1ccc2cnc3c(C(=O)OCc4ccco4)cnn3c2c1
Ki [1]: 15.2 nM | inhibition (Bos taurus): > 80%

CCOC(=O)c1ncn2c1CN(C)C(=O)c1cc(F)ccc1-2 [FLUMAZENIL]
Time (Mus musculus [33]): 127.5 s

CCOC(=O)c1cnn2c1ncc1ccccc12
Ki [1]: 529 to 835 nM | inhibition (Bos taurus): > 80%

CN1C(=O)CN=C(c2ccccc2)c2cc(Cl)ccc21 [DIAZEPAM]
Ki [1]: 12.3 nM | Time (Mus musculus [3]): 165.6 s | Activity (Mus musculus [21]): 100%

COc1ccc2c(c1)-n1ncc(C(=O)OCc3ccccc3OC)c1NC2
Ki [1]: 16 nM | inhibition (Bos taurus): > 80%

CCOC(=O)c1cnn2c1ncc1ccc(OC)cc12
Ki [1]: 102 nM | inhibition (Bos taurus): > 80%
